Format in all cases: cell-based
Assay [1] relates to CDK4/6. Briefly: Immunoblot for CDK4/6 degradation in Jurkat cells. The following applies: WT Jurkat cells, 4h, Figure 3. Put shortly: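 Jurkat cells, which express both CDK4 and CDK6, were treated for 4h with test compound at 1 µM. The test compounds were degraders built on each of three CDK4/6 inhibitor scaffolds. CDK4 and CDK6 protein levels were then assessed by immunoblot.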
In general terms: A western blot detects proteins with antibodies after separation by electrophoresis.

Assay [2] relates to IKZF1/3. Nature of the assay: Immunoblot for IKZF1/3 degradation in Jurkat cells. The following applies: 4h, Figure 3.
Assay [3] concerns Molt4 cells. Nature of the assay: Multiplexed MS-based quantitative proteomics. The following applies: 250 nM, 5h.
Assay [4] deals with CDK4/6, IKZF1/3, phosphorylated Rb. Nature of the assay: Immunoblots in Granta-519 cells. The following applies: 1 µM, 1d.
In assay [5] the test system is wildtype and Crbn−/− Jurkat cells. Nature of the assay: Cell cycle profile by propidium iodide staining of DNA content. The following applies: 100 nM, 24h. Put shortly:
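Wildtype and Crbn−/− Jurkat cells were exposed to 100 nM test compound for 24h, alongside a parent CDK4/6 inhibitor and an imide CRBN ligand as comparators. Cells were stained with propidium iodide for DNA content, and cell cycle distribution was read from fluorescence histograms and then quantitated.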

On to `CN(C)C(=O)c1cc2cnc(Nc3ccc(N4CCN(CCCCNC(=O)CNc5cccc6c5C(=O)N(C5CCC(=O)NC5=O)C6=O)CC4)cn3)nc2n1C1CCCC1` (centres unmarked) [BSJ-01–187], for which the “CDK4 and CDK6 degradation selectivity (immunoblot)” value in assay [1] was “selectively degraded CDK4”. The “IKZF1/3 degradation (immunoblot)” value in assay [2] is given as “induced degradation of IKZF1/3”.
As to `CC(=O)c1c(C)c2cnc(Nc3ccc(N4CCN(CCOCCOCCOCCNC(=O)COc5cccc6c5C(=O)N(C5CCC(=O)NC5=O)C6=O)CC4)cn3)nc2n(C2CCCC2)c1=O` (centres unmarked) [BSJ-03–123], the “CDK4 and CDK6 degradation selectivity (immunoblot)” value in assay [1] is “selective CDK6 degrader”. Also, the “IKZF1/3 degradation (immunoblot)” value in assay [2] is given as “none of which induced IKZF1/3 degradation”. In addition, the proteome-wide degradation selectivity entry in assay [3] is “loss of CDK6, but not CDK4 or IKZF1/3”.
In the case of `CC(=O)c1c(C)c2cnc(Nc3ccc(N4CCN(CCCCNC(=O)COc5cccc6c5C(=O)N(C5CCC(=O)NC5=O)C6=O)CC4)cn3)nc2n(C2CCCC2)c1=O` (centres unmarked) [BSJ-03–204], in assay [1], the “CDK4 and CDK6 degradation selectivity (immunoblot)” value is “dual CDK4/6 degrader”. For the same molecule, the “CDK4/6 and IKZF1/3 protein loss (immunoblot)” value in assay [4] is on record as “only resulted in degradation of CDK4/6”. In addition, the “IKZF1/3 degradation (immunoblot)” value in assay [2] is reported as “none of which induced IKZF1/3 degradation”. In addition, in assay [3], the proteome-wide degradation selectivity result is “selective for CDK4/6 degradation”.
As for `CN(C)C(=O)c1cc2cnc(Nc3ccc(N4CCN(CCCCNC(=O)COc5cccc6c5C(=O)N(C5CCC(=O)NC5=O)C6=O)CC4)cn3)nc2n1C1CCCC1` (centres unmarked) [BSJ-04–132], the “CDK4 and CDK6 degradation selectivity (immunoblot)” value in assay [1] was “selective CDK4 degrader”. Besides, the “IKZF1/3 degradation (immunoblot)” value in assay [2] is “none of which induced IKZF1/3 degradation”. Also, in assay [3], the CDK4 abundance change is ~ 1.9 fold change; the proteome-wide degradation selectivity result was “its level was reduced to a greater extent than those of CDK6, IKZF1 and IKZF3”.
For `CC(=O)c1c(C)c2cnc(Nc3ccc(N4CCN(CC(=O)NCCOCCOCCOCCNc5cccc6c5C(=O)N(C5CCC(=O)NC5=O)C6=O)CC4)cn3)nc2n(C2CCCC2)c1=O` (centres unmarked) [YKL-06–102], the “CDK4 and CDK6 degradation selectivity (immunoblot)” value in assay [1] is listed as “induced selective degradation of CDK6”. Also, the “IKZF1/3 degradation (immunoblot)” value in assay [2] is on record as “induced degradation of IKZF1/3”.
For `Nc1cccc2c1CN(C1CCC(=O)NC1=O)C2=O` (centres unmarked) [lenalidomide], the “cell cycle effect (G1 arrest)” value in assay [5] (Crbn−/− Jurkat cells) and in assay [5] (wildtype Jurkat cells) was “had no effect” in each case.
Regarding `CC(=O)c1c(C)c2cnc(Nc3ccc(N4CCNCC4)cn3)nc2n(C2CCCC2)c1=O` [palbociclib], in assay [4], the “levels of phosphorylated Rb (immunoblot)” value is “reduced levels of phosphorylated Rb”. Further, the “cell cycle effect (G1 arrest)” value in assay [5] (Crbn−/− Jurkat cells) and in assay [5] (wildtype Jurkat cells) was “induced profound G1 arrest in both cell lines” throughout.

Source of the values: PMC7678623 (Angewandte Chemie (International ed. in English), 2019).
